Screening results deposited in PubChem BioAssay by Broad Institute.
CDK5 p35 inh: inhibitors of human CDK5/p35 kinase, primary screen, biochemical, single concentration | Recombinant CDK5/p35, ADP-Glo luminescence, 60 min | Cyclin-dependent kinase 5 (Homo sapiens) + Cyclin-dependent kinase 5 activator 1 (Homo … | 330,000 tested, 0.01% active | inhibition, % at 10 µM | AID 488839, 2010;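 active means highest replicate inhibition of at least 50% and at least 75% of replicates reaching 50%; inconclusive means only one of the two criteria met; inactive means both criteria failed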;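 further: plate controls were DMSO neutral control for no effect and GW8510 at 10 µM for full effect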
dFosB activator: activators of delta FosB homodimer, primary screen, biochemical, fluorescence polarization, TAMRA-CDK5 oligo, single point; purified delta FosB; percent of positive-control signal above neutral wells; activation, % at 25 µM; Protein FosB (Mus musculus), P13346; 340,000 tested, 0.99% active; AID 493131, 2011;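 active means mean activation above about 17%, with every replicate also reaching it, limit read from the data, passing the limit was not always enough; inconclusive means only one of the two conditions met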
Target sequence (P13346 whole entry, looked up): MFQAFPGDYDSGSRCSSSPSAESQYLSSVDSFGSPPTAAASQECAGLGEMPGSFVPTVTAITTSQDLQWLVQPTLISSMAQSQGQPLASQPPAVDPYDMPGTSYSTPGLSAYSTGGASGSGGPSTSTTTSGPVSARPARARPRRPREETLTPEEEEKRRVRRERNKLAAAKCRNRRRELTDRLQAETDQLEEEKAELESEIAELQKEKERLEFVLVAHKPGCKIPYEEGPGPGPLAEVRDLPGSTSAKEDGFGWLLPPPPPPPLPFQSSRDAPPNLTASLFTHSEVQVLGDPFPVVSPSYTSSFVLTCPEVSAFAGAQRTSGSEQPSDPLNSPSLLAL
HIV Env fusion: inhibitors of HIV-1 Env-driven cell-cell fusion, primary screen, HeLa-JRFL effector, CEM21 target cells, luciferase | inhibition, % at 12.3 µM | AID 651610, 2012 | 360,000 tested, 1.1% active;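 active means mean replicate inhibition score of at least 50 and every replicate individually at or above 50; inconclusive means only one of the two criteria met; inactive means mean below 50 and not all replicates reaching 50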;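 further: 0% = plate neutral controls and 100% = maraviroc near 300 nM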
Cneo AK release: Cryptococcus neoformans cell lysis inducers, primary screen, AK release luminescence, single concentration; AID 651654, 2012; lysis activity, % at 15 µM; C. neoformans lysis, adenylate kinase release luminescence, 4 h; normalised: neutral wells 0, clomiphene wells 100; 360,000 tested, 0.2% active;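 active means mean lysis activity across replicates of at least 80%, whatever share of replicates individually reach that level; inactive means mean lysis activity below 80%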
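Test system: log-phase Cryptococcus neoformans yeast cells. Input: 5 × 10^6 yeast cells/mL. Medium: fresh YPD growth medium. Doses: single dose. Incubation: static 4 h at 37 °C with compound, 1 h detection. Measured by: luminescent adenylate kinase detection reagent. Read-out: signal increase indicating cell lysis. Benchmarks: Clomiphene.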
INS-1E GSIS act: GLuc luminescence reporter in INS-1E cells, primary screen for activators of glucose-dependent secretion of insulin | INS-1E GLuc reporter insulin secretion, 2-3 h | activation, % at 16.6 µM | 370,000 tested, 0.61% active | AID 743287, 2014;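 active means lowest replicate activation of at least 40%, so every replicate reaches that level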;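 further: 0% = median of neutral control wells and 100% = median of IBMX positive control wells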
PAX8 reporter: inhibitors of PAX8-driven TPO luciferase reporter, primary screen, RMG-I cells, single concentration; SteadyGlo, 24 h; inhibition, % at 12.6 µM; 360,000 tested, 1.2% active; AID 652154, 2013;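 active means mean replicate inhibition at least 60% with every replicate also reaching 60%; inconclusive means only one of the two criteria is met; inactive means mean below 60% and not all replicates reaching 60%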;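 further: luciferase light reporting Pax8 driven TPO promoter activity; plate controls were median of neutral control wells for no effect and mitoxantrone controls for full effect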
The depositor's hits bear a star; ? = inconclusive; . = no result shown; [ ] = another dose, or the depositor's remark. Compounds with a hit are over-represented: about 2.9% of the library has one in this group of screens.

SMILES	CDK5 p35 inh	dFosB activator	HIV Env fusion	Cneo AK release	INS-1E GSIS act	PAX8 reporter
CC(C)NC(=O)Nc1ccc2c(c1)C(=O)N([C@@H](C)CO)C[C@H](C)[C@@H](CN(C)Cc1ccccc1)OCCCC[C@H](C)O2	.	.	-14[16.7 µM]	0	4	-11
COc1ccccc1NC(=O)N1C[C@H]2[C@@H](c3ccccc31)[C@@H](CO)N2CC1CCCC1	.	.	.	2	-12	7
COc1ccc(C)cc1NCc1cc(=O)oc2cc(-c3ccccc3)c(O)cc12	-1	5	-12	.	107*	-8
C[C@H](CO)N1C[C@H](C)[C@@H](CN(C)C(=O)Nc2ccccc2)OCCCC[C@H](C)Oc2ccc(NC(=O)NC3CCCCC3)cc2C1=O	.	.	-49[16.7 µM]	-3	4	23
Cc1ccc(S(=O)(=O)N(C)C[C@H]2Oc3ccc(NC(=O)Cc4cn(C)c5ccccc45)cc3C(=O)N([C@@H](C)CO)C[C@@H]2C)cc1	.	.	-18[16.7 µM]	0	4	4
COc1ccc(NC(=O)Nc2ccc3c(c2)[C@@H]2C[C@@H](CC(=O)N4CCc5ccccc5C4)O[C@H](CO)[C@@H]2O3)cc1	.	.	6[16.7 µM]	-2	-17	71*
CCOC(=O)C1=C(C(=O)OCC)C2N(Cc3ccc(Br)cc3)c3ccccc3[C@@]23C[C@@H](C(=O)OC)N(S(=O)(=O)c2cccs2)C3=N1 (stereo not given in full)	.	.	59*	.	.	5
O=C(CCN1C(=O)/C(=C\c2ccccc2)SC1=S)Nc1ccc(C(=O)O)cc1	1	-1	-7	0	1	8
C[C@H](CO)N1C[C@H](C)[C@H](CN(C)S(=O)(=O)c2ccc(Cl)cc2)Oc2c(NC(=O)Nc3ccc(F)cc3)cccc2C1=O	.	.	.	0	-13	91*
CS(=O)(=O)Nc1ccc2c(c1)[C@H]1C[C@H](CC(=O)NCc3ccc(Oc4ccccc4)cc3)O[C@@H](CO)[C@H]1O2	.	.	-7[16.7 µM]	-5	2	10
COc1cccc2c1C(=O)c1c(O)c3c(c(O)c1C2=O)C[C@@](O)(C(=O)CO)C[C@@H]3O[C@H]1C[C@H](N)[C@@H](O)[C@H](C)O1	10	-361	.	-2	.	.
COc1ccc(C2NCCc3c2[nH]c2ccccc32)cc1COc1ccc(F)cc1 (stereo not given)	-2	62*	-142	.	-12	22
C[C@H]1CN([C@@H](C)CO)C(=O)Cc2cc(NS(=O)(=O)c3cn(C)cn3)ccc2O[C@H]1CN(C)Cc1ccc(Oc2ccccc2)cc1	.	.	-10[16.7 µM]	0	15	.
Cn1c(SCC(=O)NC2CCCc3ccccc32)nnc1C1CC1 (stereo not given)	1	7	12	0	82*	1
COC(=O)Cn1c(=NC(=O)c2sc3ccccc3c2Cl)sc2cc(S(N)(=O)=O)ccc21	0	-2	.	.	3	34
CC=Cc1ccc2n(c1=O)C[C@H]1[C@H](CO)[C@@H](C(=O)N3CCCCC3)[C@@H]2N1C(=O)C1CC1 (mixture of isomers)	.	.	.	3	-3	.
CCN=C1NC(c2ccc(C(F)(F)F)cc2)C(C(=O)OC)=C(C)N1Cc1cccc(C(F)(F)F)c1 (stereo not given)	.	.	-44	.	41*	17
O=C(Nc1cccc(Cl)c1)Nc1nc(-c2ccccc2)cs1	1	0	-9	.	-5	-19
Cc1cccc(NC(=O)CSCC(=O)Nc2ccc(N3CCOCC3)cc2N2CCOCC2)c1	2	-6	10	1	13	3
C[C@@H]1CN([C@@H](C)CO)C(=O)c2c(c3ccccc3n2C)-c2ccccc2CO[C@@H]1CN(C)S(=O)(=O)c1ccc(C(F)(F)F)cc1	.	.	.	.	-11	97*
O=C(/C=C/c1ccco1)Nc1nc(-c2ccccc2)cs1	0	-1	.	-1	-10	98*
CN(C)c1cc[n+](CC(=O)Nc2ccc(Oc3ccccc3)cc2)cc1	0	-11	28	.	-28	89*
C[C@@H]1CN([C@@H](C)CO)C(=O)c2cc(NC(=O)Cn3cnnn3)ccc2O[C@@H]1CN(C)Cc1ccc(Cl)c(Cl)c1	.	.	-3[16.7 µM]	0	0	-13
Cc1ccc(-c2ccc3c(c2)O[C@H](CN(C)Cc2ccc(F)cc2)[C@H](C)CN([C@H](C)CO)S3(=O)=O)cc1	.	.	.	90*	-9	.
CC1CCC(C(C)C)C(OC(=O)Cn2c(-c3ccccc3)[n+](C)c3ccccc32)C1 (stereo not given)	-1	0	69*	11	8	81*
SMILES	CDK5 p35 inh	dFosB activator	HIV Env fusion	Cneo AK release	INS-1E GSIS act	PAX8 reporter
COc1cccc(CNC(=O)C[C@@H]2C=C[C@H](NC(=O)C3CC3)[C@@H](CO)O2)c1	.	.	10[16.7 µM]	-1	-3	9
COc1ccc(CN(C)C[C@H]2OCCCC[C@@H](C)Oc3ccc(NS(=O)(=O)c4ccc(OC)cc4)cc3C(=O)N([C@@H](C)CO)C[C@H]2C)cc1	.	.	-5[16.7 µM]	2	-17	-4
C[C@H]1CN([C@@H](C)CO)C(=O)c2cc(NS(=O)(=O)c3ccc(Cl)cc3)ccc2O[C@H]1CN(C)CC1CC1	.	.	9[16.7 µM]	37	13	-6
COc1ccccc1Cc1c(C(C)(C)C)nc2c3ccccc3ccn12	.	.	25	0	-28	65*
COc1ccc(S(=O)(=O)N(C)C[C@H]2Oc3cc(C4=CCCC4)ccc3S(=O)(=O)N([C@@H](C)CO)C[C@H]2C)cc1	.	.	69*[16.7 µM]	-4	-29	.
COc1ccc(-n2nnnc2-c2cccc(OC)c2)cc1	1	3	56*	-15	.	25
COc1ccc(O)c(/C=N/NC(=O)c2ccc(N3CCCC3=O)cc2)c1	-1	-4	-8	0	-1	106*
CN(CCc1ccccc1)C(c1ccnc2ccccc12)c1nnnn1-c1ccc2c(c1)OCCO2 (stereo not given)	.	.	60*	.	-17	22
CCOc1ccc(C(=O)Nc2ccc3c(c2)C(=O)NC3=O)cc1	-1	59*	-11	1	15	2
C[C@H](O)C#Cc1ccc2c(c1)O[C@H](CN(C)Cc1ccc(-c3ccccc3)cc1)[C@H](C)CN([C@H](C)CO)S2(=O)=O	.	.	.	2	-14	41
C[C@H](CO)N1C[C@H](C)[C@H](CN(C)S(=O)(=O)c2ccc(Cl)cc2)Oc2ccc(NC(=O)CCCCCC(=O)Nc3ccccc3N)cc2CC1=O	.	.	34[16.7 µM]	.	-5	7
C[C@H]1CCCCO[C@H](CN(C)Cc2ccc(Cl)c(Cl)c2)[C@@H](C)CN([C@@H](C)CO)C(=O)c2cc(NC(=O)Nc3ccccc3)ccc2O1	.	.	39[16.7 µM]	-1	3	85*
CC[C@@]1(O)C(=O)OCc2c1cc1n(c2=O)Cc2cc3c(N)cccc3nc2-1	0	3	68*	-1	.	99*
Cc1ccsc1/C=N/Nc1cccc(C(=O)O)c1	-1	5	68*	.	25	90*
O=c1c2ccc(F)cc2sn1-c1ccccc1	.	.	35	-1	128*	-101
COCCn1c(SC(C)C(=O)NC2CCCCC2C)nc2ccccc2c1=O (stereo not given)	-1	-5	75*	2	18	.
Cc1ccc(C(=O)c2sc3nc4c(cc3c2N)CCC4)cc1	-2	2	-59	2	74*	-91
O=[N+]([O-])c1ccc(N=Nc2ncc[nH]2)cc1	-1	-4	-204	7	-5	74*
CC(C)(C)SCCNC(=O)CN(c1ccc(F)cc1)S(=O)(=O)c1ccccc1	0	-4	16	210*	-16	-2
